# Screens (PubChem)
# Many of the other results were omitted from the sample, so hits are more common in it than they were.
# STK33 kinase inh = inhibitors of purified STK33 kinase, primary screen, biochemical, ADP-Glo luminescence, homogeneous, cell-free. inhibition, % at 10 µM. Serine/threonine-protein kinase 33 (Homo sapiens), Q9BYT3. actives 0.073% (n = 320,000). MBP phosphorylation;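 active means inhibition at or above 25%, using the most active replicate where run in duplicate; inactive means inhibition below 25%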
# CDK5 inh = inhibitors of human CDK5/p35 kinase, primary screen, biochemical, single concentration; actives 0.01% (n = 330,000); AID 488839, 2010; Recombinant CDK5/p35, ADP-Glo luminescence, 60 min; Cyclin-dependent kinase 5 (Homo sapiens) + Cyclin-dependent kinase 5 activator 1 (Homo …; inhibition, % at 10 µM;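 active means highest replicate inhibition of at least 50% and at least 75% of replicates reaching 50%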
# GSK3A inh = blockers of GSK3A enzyme activity – biochemical, luminescence, cell-free homogeneous, HTS, primary screen | GSK-3 alpha kinase, ADP-Glo luminescence, 60 min | inhibition, % at 10 µM | actives 0.1% (n = 320,000) | AID 2650, 2010;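 active means more than half of replicates show inhibition above 20%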;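 further: GST-tagged GSK-3 alpha with peptide substrate and 25 µM ATP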
# GSK3beta inhib = human GSK3beta kinase inhibitors, primary screen, biochemical, cell-free homogeneous, HTS; activity score (negative = inhibition), % at 10 µM; GST-GSK3beta kinase, ADP-Glo luminescence, 60 min; hits give low values; Glycogen synthase kinase-3 beta (Homo sapiens), P49841; AID 2097, 2009; actives 0.038% (n = 300,000);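 active means more than half of replicate wells score below -50%, meaning over 50% inhibition versus plate controls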
# Target sequence (P49841 whole entry, looked up): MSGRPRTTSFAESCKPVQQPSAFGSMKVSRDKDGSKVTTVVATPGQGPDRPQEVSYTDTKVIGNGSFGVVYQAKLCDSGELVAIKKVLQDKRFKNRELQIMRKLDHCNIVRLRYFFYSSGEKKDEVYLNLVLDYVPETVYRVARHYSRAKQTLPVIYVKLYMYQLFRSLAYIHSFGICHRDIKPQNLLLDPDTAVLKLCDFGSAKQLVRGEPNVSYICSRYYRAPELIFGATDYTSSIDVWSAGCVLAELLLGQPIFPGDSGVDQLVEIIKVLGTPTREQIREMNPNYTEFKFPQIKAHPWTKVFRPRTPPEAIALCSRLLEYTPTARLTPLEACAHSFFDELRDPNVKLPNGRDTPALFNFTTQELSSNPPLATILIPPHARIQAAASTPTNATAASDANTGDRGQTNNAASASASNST
#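 Test system – GST-tagged human GSK3beta kinase, cell-free · Incubation – 60 min enzyme reaction, room temperature · Signal – ADP-Glo luminescence · Also added – peptide substrate and ATP at 25 µM · Controls – DMSO neutral wells and GW8510 at 20 µM as positive · Buffer or medium – Tris/MgCl2 kinase buffer · Measure – Luminescence-derived activity versus plate DMSO and GW8510 wells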
# DYRK1A inh = rat Dyrk1A kinase inhibitors, primary screen, biochemical, single point, plate reader; ADP-Glo luminescence, NFATc1 peptide; inhibition, % at 12.5 µM; actives 0.43% (n = 310,000); in the data active means inhibition above about 50%
# A number is an active result; . = inactive; / = not tested or not shown; ! = a repeat was not active.
SMILES,STK33 kinase inh,CDK5 inh,GSK3A inh,GSK3beta inhib,DYRK1A inh
COCCNC(=O)/C(C#N)=C/c1c(N2CCN(c3ccc(OC)cc3)CC2)nc2c(C)cccn2c1=O,.,.,.,.,.
Clc1cncc(Cl)c1N/N=C/c1ccncc1,/,52,/,.,.
COc1ccccc1Nc1nnc(SCC(=O)NC(=O)Nc2ccc3c(c2)OCCO3)s1,.,.,.,.,.
COc1ccc(C(=O)N2CCN(c3ccccc3Cl)CC2)cc1S(=O)(=O)NC1CC1,.,.,.,/,/
c1ccc(CCCNCC2COc3ccccc3O2)cc1 (stereo unspecified),.,.,/,.,.
O=C1c2ccccc2-c2onc3ccc(NCCCn4ccnc4)c1c23,48,/,63,.,/
CCCCCCCCCCCCCCCCn1cc[n+](C)c1,26.8!,.,.,.,.
Clc1ccccc1CSc1nnc(-c2ccncc2)o1,.,.,54,.,.
CN(C)C/C=C/C(=O)Nc1cccc(-c2c[nH]c3ncnc(Oc4ccc(NC(=O)CC(=O)Nc5ccc(F)cc5)cc4F)c23)c1,62,.,.,/,68
CNc1nc(N)c([N+](=O)[O-])c(NC2CCCCC2)n1,.,.,.,.,.
Cc1c(NS(=O)(=O)c2ccc(NCCN3CCOCC3)c([N+](=O)[O-])c2)c(=O)n(-c2ccccc2)n1C,.,.,.,.,.
O=C(O)COc1ccccc1/C=N/NC(=O)C(O)c1ccccc1 (stereo unspecified),.,.,.,.,.
CCCCCCCCn1ccc(=N)cc1,.,.,.,.,.
COc1cc2[nH]c(C(=O)N3CCN(c4ccc(F)cc4)CC3)cc2c(OC)c1OC,.,.,.,.,.
C#CCOCCOCCOCCNc1nc(N2CCN(C(=O)CCCCCCCCCCNC(=O)[C@H](CCCCN)n3cc(CCO)nn3)CC2)nc(N2CCN(C(=O)CCCCCCCCCCNC(=O)[C@H](CCCN=C(N)N)n3cc(C[C@@H](C)CC)nn3)CC2)n1,.,.,.,/,.
O=C(Nc1sccc1C(=O)N1CCOCC1)c1cccnc1,.,.,53.6,.,.
COc1cc(/C=N/NC(=O)c2nnn(-c3nonc3N)c2-c2cccs2)ccc1O,.,.,75.3,.,.
Cc1ccc(Nc2nc(NCC3CCCO3)nc(N)c2[N+](=O)[O-])cc1C (stereo unspecified),.,/,.,.,.
Cc1[nH][nH]c(=O)c1N=Nc1ccc(S(N)(=O)=O)cc1,.,/,59,.,/
CN(C)CCCNc1nc(N)c([N+](=O)[O-])c(NC2CCCCC2)n1,.,.,98.4,-81.3,.
Cc1cc(-c2ccc(N=Nc3c(S(=O)(=O)O)cc4cc(S(=O)(=O)O)cc(N)c4c3O)c(C)c2)ccc1N=Nc1c(S(=O)(=O)O)cc2cc(S(=O)(=O)O)cc(N)c2c1O,66,/,.,/,/
O=C(Cn1c(C(F)(F)F)nc2ccccc21)N=Nc1c(O)[nH]c2ccc(Br)cc12,.,.,.,.,.
CN1C(=O)C(C)(C)c2cc(S(=O)(=O)N3CCCC(C(=O)NCc4ccccc4Cl)C3)ccc21 (stereo unspecified),.,.,.,.,.
CCOc1ccc(N2C(=O)C3Sc4[nH]c(=O)sc4C(c4ccc(OC)c(OC)c4)C3C2=O)cc1 (stereo unspecified),.,.,.,.,.
CCN1CCN(Cc2c(O)ccc3c2O/C(=C\C=C\c2ccccc2)C3=O)CC1,.,.,.,.,.
SMILES,STK33 kinase inh,CDK5 inh,GSK3A inh,GSK3beta inhib,DYRK1A inh
Nc1nonc1-n1nnc(C(=O)N/N=C/c2ccccc2)c1CN1CCc2ccccc21,.,.,.,.,.
COCCn1c(SCC(=O)Nc2ccc(Cl)cn2)nc2ccccc21,.,.,.,-76,.
C/C=C1\NC(=O)[C@H](C)NC(=O)[C@@H](NC(=O)[C@@H](Cc2ccc(O)cc2)NC(=O)[C@@H](NC(=O)/C(C)=C/C)C(C)C)[C@@H](C)OC(=O)[C@H](CCCCc2ccc(O)cc2)NC(=O)[C@@H](CCC(=O)O)NC1=O,/,.,/,/,.
Cc1cccc(Nc2nc(NCCCN3CCOCC3)nc(N)c2[N+](=O)[O-])c1,.,.,75,-74,/
Cc1cc([N+](=O)[O-])nn1CCCC(=O)Nc1cc(Cl)ccc1Cl,.,.,.,.,.
COc1cc(/C=N/Nc2ccc(C(F)(F)F)cn2)ccc1O,28,.,.,.,.
CCN(CC)CCC=C(c1cccs1)c1cccs1,/,.,/,/,/
COc1ccc2nc(NC(=O)CSc3nccc(C)n3)sc2c1,.,.,.,.,.
COc1ccc2noc3c2c1C(=O)c1ccccc1-3,.,.,.,.,.
O=C1c2ccccc2N2C(=O)c3ccccc3[C@H]2N1c1ccccc1,.,.,.,.,.
CCn1c2ccccc2c(=O)c2ccccc21,31,.,.,.,.
CN(C)Cc1c(O)ccc2c1O/C(=C\C=C\c1ccccc1)C2=O,.,.,.,-54,.
COc1cc(C2c3sc(=O)[nH]c3SC3C(=O)N(c4ccc(C)cc4)C(=O)C32)ccc1O (stereo unspecified),31,.,.,.,.
COc1cccc(/C=C/C(=O)OCC(=O)Nc2ccc(Cl)c(S(=O)(=O)N(C)C)c2)c1OC,.,.,.,.,.
CC(=O)c1cc(O)c2ccccc2c1O,.,.,.,.,62.2
CCN(CC)c1ccc(Nc2nc(N3CCOCC3)c3ccccc3n2)cc1,27.9,.,.,.,.
CCCN(CCC)CCCNc1ccc2nnc(-c3ccc(F)cc3)n2n1,.,.,56,.,.
COc1ccc(-c2c3c(cc(C)[n+]2[O-])oc2ccc(OC)cc23)cc1,.,/,.,.,.
O=C(CSc1nnc(SCc2ccccc2)s1)N/N=C/c1ccc(C(=O)O)cc1,.,.,53,.,.
Cc1cc(N2C(=O)c3ccc(C(=O)Nc4ccc(O)cc4C(=O)O)cc3C2=O)no1,32,.,.,.,.
CCOc1cc(C2C3=C(CC(C)(C)CC3=O)Nc3n[nH]c(C)c32)ccc1O (stereo unspecified),.,.,94,-61,.
N#C/C(=C\c1ccc(O)c(Br)c1)C(=O)NCc1ccccc1,.,.,.,.,86
CCC(Sc1ccc2nnc(-c3ccc(OC)c(OC)c3)n2n1)C(=O)O (stereo unspecified),38.1,.,.,.,.
Cn1c(SCc2nnc(-c3ccc(F)cc3)o2)nnc1C1COc2ccccc2O1 (stereo unspecified),.,.,60,.,.
Oc1ccc2cc(Br)ccc2c1CN1CCCC1,.,.,.,.,.
CCN(CC)CCNC(=O)c1ccc(NC(=O)C2CCN(c3ncnc4sc(C)c(C)c34)CC2)cc1,.,.,53,.,.
Cc1cc(C=C2C(=O)c3ccccc3C2=O)c(C)n1-c1ccc(C(=O)O)cc1,32.1,.,.,.,.
CCOC(=O)C1=C(C)NC2=C(C(=O)CC(C)(C)C2)C1c1ccc(O)c(OCC)c1 (stereo unspecified),.,.,.,.,.
